# Compounds with a hit are over-represented: about 2.1% of the library has one in this group of screens.
# CHRM1 agonist – activates human CHRM1 receptor | P11229 | CHO-K1 hM1, Fluo-8 calcium fluorescence, agonist mode; 0% DMSO, 100% acetylcholine EC100 | activation, % at 3 µM | 0.33% of 360,000 active;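 active = activation above the run's mean compound activation plus 3 SD, cut at about 16% in these data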;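 also: peak over basal fluorescence ratio within a 140 s kinetic read after compound addition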
# Target sequence (P11229 whole entry, looked up): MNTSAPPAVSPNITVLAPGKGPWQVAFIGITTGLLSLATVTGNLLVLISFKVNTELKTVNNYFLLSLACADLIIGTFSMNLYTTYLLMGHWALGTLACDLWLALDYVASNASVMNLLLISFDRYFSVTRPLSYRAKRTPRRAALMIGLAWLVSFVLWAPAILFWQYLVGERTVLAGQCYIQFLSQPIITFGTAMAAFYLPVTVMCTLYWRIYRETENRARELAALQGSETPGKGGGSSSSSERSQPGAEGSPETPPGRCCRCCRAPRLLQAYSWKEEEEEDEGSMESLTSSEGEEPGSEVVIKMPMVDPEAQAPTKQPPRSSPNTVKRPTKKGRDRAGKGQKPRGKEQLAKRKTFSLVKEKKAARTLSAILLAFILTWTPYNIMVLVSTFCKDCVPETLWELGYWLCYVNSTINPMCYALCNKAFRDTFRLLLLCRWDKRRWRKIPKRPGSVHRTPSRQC
# CHRM1 antagonist – human CHRM1 antagonism. P11229. CHO-K1 hM1, Fluo-8 calcium fluorescence, ACh EC80 antagonist. inhibition, % at 3 µM. 1.3% of 360,000 active;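 active = percent inhibition above its own plate's cutoff, namely the mean of that plate's compound wells plus 3 SD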;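 also: peak over basal fluorescence ratio during 140 s after agonist addition; 0% = ACh EC80 plus DMSO and 100% = DMSO alone without agonist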
# M1 PAM – positive allosteric modulators of human M1 muscarinic receptor | P11229 | 0.088% of 360,000 active | CHO-K1 hM1, Fluo-8 calcium fluorescence, ACh EC20; 0% = ACh EC20, 100% = maximal ACh | activation, % at 3 µM; in the data active = activation above about 19%, passing the limit was not always enough
# CHRM5 PAM – CHRM5 positive allosteric modulation; CHO-K1 hM5, Fluo-8 calcium, ACh EC20 PAM; 0% = ACh EC20, 100% = ACh EC100; activation, % at 3 µM; 0.3% of 360,000 active;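 active = activation above the run cutoff, the mean activation of all test compounds plus 3 SD, cut at about 18% in these data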
#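 system = human M5 receptor in CHO-K1 cells | compound = one concentration, 3 µM final (nominal) | schedule = Post-acetylcholine fluorescence recording 140 s | signal = Fluo-8 calcium dye fluorescence, kinetic read | benchmarks = low control EC20 acetylcholine (0%), high control EC100 acetylcholine (100%) | repeats = singlicate, one well per test compound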
# CHRM5 agonist – CHRM5 agonism in calcium assay; P08912; CHO-K1 hM5 cells, Fluo-8 calcium fluorescence; 0% DMSO wells, 100% maximal acetylcholine response; activation, % at 3 µM; 0.19% of 360,000 active; AID 624037;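 active = activation above the run's mean over test compounds plus 3 SD, cut at about 23% in these data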;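 also: signal is peak over basal fluorescence ratio across the kinetic read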
# CHRM5 antagonist – CHRM5 antagonism in calcium assay | P08912 | CHO-hM5 cells, Fluo-8 calcium fluorescence, ACh EC80 | inhibition, % at 3 µM | 0.59% of 360,000 active | AID 624040;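 active = inhibition above a per-plate cutoff, the mean of that plate's test compounds plus 3 SD, cut at about 27% in these data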;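 also: 0% = acetylcholine EC80 with DMSO and 100% = DMSO without agonist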
# The depositor's hits bear a star.
SMILES,CHRM1 agonist,CHRM1 antagonist,M1 PAM,CHRM5 PAM,CHRM5 agonist,CHRM5 antagonist
CC1(C)CC(=O)C(C=Nc2ccccc2Sc2ccccc2)=C(O)C1,-5.9,63.2*,-25.8,-4.0,-9.2,-2.2
CC(C)(C)OC(=O)N1CCC(c2cc(=O)n3[nH]cc(C(=O)Nc4ccc(F)c(Cl)c4)c3n2)CC1,-2.6,-8.7,2.9,-0.1,1.6,12.5
Cc1oc2c(c(=O)c1C)C(=O)CC(c1ccccc1)C2 (configuration not stated),2.4,-7.5,17.2,-2.3,0.8,42.9*
COc1ccc(CC(=O)OCC(=O)Nc2cccnc2Cl)cc1OC,6.3,34.7*,0.6,-3.7,-4.7,-2.5
CSC1=NSC2=NC(=O)/C(=C\c3coc4ccccc4c3=O)C(=N)N12,44.6*,35.4*,-8.2,-13.0,27.1*,25.9
CC(=O)Nc1nnc(SCc2cccc(F)c2)s1,-0.5,-9.6,7.1,-3.2,0.5,-4.6
Cc1cc(C)c(NC(=S)NCCCSC2CCCCC2)c(C)c1,-3.0,0.6,-1.2,1.4,-4.6,-11.1
CN(C)C(CNC(=O)c1ccc(S(=O)(=O)Nc2ccccc2)cc1)c1ccco1 (configuration not stated),-6.3,27.2*,-16.8,-1.6,-1.7,6.0
CCOC(=O)C1CCN(CC(C)(C)NS(=O)(=O)c2ccc(Cl)cc2)CC1,-11.2,-3.9,-8.4,-3.2,-5.1,0.2
CCOCc1c(C(=O)NCC(c2ccco2)N2CCCC2)oc2ccccc12 (configuration not stated),-8.5,28.0*,-17.9,-4.2,-7.3,2.7
Fc1ccc(-n2c(CN3CCCCC3)n[nH]c2=S)cc1,-3.6,20.6,5.7,20.6*,1.6,1.5
CC1(C#CC[N+]2(C)CCCCC2)CCC2C(O1)c1ccccc1OC2(C)C (configuration not stated),102.8*,81.9*,-5.3,-34.5,76.5*,87.6*
CN(C)/C=C(\C#N)C(=O)N/N=C/c1ccccc1,-6.3,-6.0,6.3,18.3*,-0.6,-9.0
CCOC(=O)NN1C(=O)c2ccccc2NC1c1ccc(N(C)C)cc1 (configuration not stated),16.9*,-7.4,6.2,2.1,1.0,-2.5
CCN(CC)CC#CCC(O)(c1ccccc1)C1CCCC1 (configuration not stated),-12.7,102.2*,-35.3,-23.2,-6.3,94.7*
CCCN1CCN(CCCNC(=O)CN2C(=O)c3cccnc3Oc3ccc(Cl)cc32)CC1,-4.2,-10.4,5.5,3.3,-3.8,-5.4
Oc1ccccc1CNc1cccc2cccnc12,-5.7,-5.9,1.8,2.5,0.2,8.1
CC(C)(C)c1ccc(-c2cn(-c3ccc(Br)cc3)c3[n+]2CCCS3)cc1,-9.8,79.4*,-27.9,-20.4,-11.1,58.3*
CCNC(=O)c1ccc(NC(=O)CC2SC(N3CCCC3)=NC2=O)cc1 (configuration not stated),2.9,-25.1,27.6*,1.2,-1.6,-9.0
O=C(NCC(F)(F)F)[C@H]1O[C@@H](n2ccc(=O)[nH]c2=O)[C@H](O)[C@@H]1O,-1.1,-1.1,4.4,2.1,4.1,-5.7
CC(Oc1cccc(Cl)c1)C(=O)Nc1ccc(S(=O)(=O)NC2=NCCCCC2)cc1 (configuration not stated),12.0,-8.2,7.2,-2.9,10.2,6.7
CCOC(=O)C1CCN(Cc2c(O)c3ccccc3oc2=O)CC1,7.3,-3.3,-0.9,-7.8,2.5,11.7
CCN(CC1CCCO1)C(=O)c1cc(COc2ccc(OC)cc2Cl)on1 (configuration not stated),-0.2,-6.8,2.3,1.6,-3.1,-9.0
Cc1c(CCOC(=O)c2cc([N+](=O)[O-])cc([N+](=O)[O-])c2)sc[n+]1CC(=O)c1ccc(Br)cc1,-9.9,80.3*,-26.2,-0.1,-10.6,2.4
O=C(CC1C(=O)NCCN1CC1CCCCC1)NCc1cc(F)ccc1F (configuration not stated),-5.8,-6.0,7.2,-14.7,-0.9,27.2*
Cc1ccc2oc(C(=O)Nc3ccc(S(=O)(=O)Nc4onc(C)c4C)cc3)c(C)c2c1,-1.7,6.7,18.2,47.6*,0.2,12.7
COc1cccc(NC(=O)c2cc3ccccc3oc2=O)c1,-1.8,-12.3,3.4,1.1,0.5,-15.7
COc1ccccc1CNC(=O)COc1cc2c(c3oc(=O)cc(C)c13)CCC(C)(C)O2,-5.0,33.5*,-24.9,-14.7,-1.9,6.6
